Published values from different studies.
Each line is one published result; the experiments were not run side by side.
Target: Serine/threonine-protein kinase RIO2 (RIOK2, Homo sapiens, UniProt Q9BVS4)

CN(C)C(=O)Cn1cc(-c2nc([C@@](C)(c3ccc(-c4cnc(N)nc4)cc3)C3CC3)no2)cn1 — remaining binding (cell-free assay, competition with immobilised ligand; 1 µM): 87%
Cc1cnc(Nc2ccc(C(=O)N3CCC(N4CCCC4)CC3)cc2)nc1-c1cc2ccccc2s1 — remaining binding (binding, competition with immobilised ligand; 1 µM): 40%
CS(=O)(=O)N1CCCC(NC(=O)[C@H](CCC2CCCCC2)NC(=O)c2ccc(CNc3ncnc4c3nnn4-c3ccccc3)cc2)C1 (stereo partly drawn) — remaining binding (cell-free assay, competition with immobilised ligand; 0.1 µM): 99%
O=C(c1ccc(Nc2ncc(Cl)c(-c3ccc(Cl)s3)n2)cc1)N1CCC(N2CCCC2)CC1 — remaining binding (binding, competition with immobilised ligand; 1 µM): 49%
Cc1cnn2ncc(-c3ccnc(N(C)C)n3)c2c1 — remaining binding (binding; 1 µM): 92%
COc1ncc2cc3ccccc3nc2c1C#N — remaining binding (cell-free assay, competition with immobilised ligand; 5 µM): 91%
CCN1CCN(Cc2ccc(C(=O)Nc3ccc(C)c(Oc4ccc5c(c4)CC(=O)N5)c3)cc2C(F)(F)F)CC1 — remaining binding (binding, competition with immobilised ligand; 1 µM): 100%
C[C@@H]1CN(c2ccc3ncc(-c4ccc5[nH]nc(C6CC6)c5c4)n3n2)C[C@H](C)O1 — remaining binding (binding, competition with immobilised ligand; 0.5 µM): 23%
Nc1ncc2c(n1)-c1c([nH]c3ccc(C#CC4CC4)cc13)CCCC2 — remaining binding (binding, competition with immobilised ligand; 1 µM): 77%
O=c1nc(-c2ccccn2)sc2ccccc12 — remaining binding (binding, competition with immobilised ligand; 1 µM): 94%
CNC(=O)[C@@H]1CC[C@@H](n2c(-c3ccc4cnccc4c3)nc3ccc(C(=O)NCc4cccc(C(N)=O)c4)cc32)C1 — remaining binding (binding, competition with immobilised ligand; 1 µM): 97%
C[C@@H](c1ccc(-n2cnc3c(N)ncnc32)cc1)N1CCc2nn(C)c(Cc3ccccc3)c2C1=O — remaining binding (binding, competition with immobilised ligand; 0.1 µM): 97%
CCOC(=O)c1cc2cc(-c3cc(C(=O)NCc4ccc(C(=O)O)cc4)nn3C)ccc2[nH]1 — remaining binding (cell-free assay, competition with immobilised ligand; 0.1 µM): 100%
CN(C)c1ncc(F)c(-c2cnn3ncccc23)n1 — remaining binding (binding; 1 µM): 78%
CCc1ccccc1C(=O)Nc1n[nH]c2c(C)c(F)c(C3C(C#N)=C(C)N(C)C(C)=C3C#N)cc12 — remaining binding (cell-free assay, competition with immobilised ligand; 1 µM): 93%
C[C@H]1CCN(c2nccc(-c3cnn4ncccc34)n2)C1 — remaining binding (binding; 1 µM): 90%
O=C(NCC1CCOCC1)c1n[nH]cc1NC(=O)c1c(F)cccc1F — remaining binding (binding, competition with immobilised ligand; 1 µM): 35%
O=C(Nc1ccc(Oc2ccc(F)cc2)cc1)N1CCc2ncccc2[C@H]1c1ccc(F)cc1 — remaining binding (cell-free assay, competition with immobilised ligand; 1 µM): 94%
c1cncc(-c2cccc(Nc3nccc(NC4CCCCC4)n3)c2)c1 — remaining binding (binding, competition with immobilised ligand; 10 µM): 37%
FC(F)(F)Oc1cccc(-c2cnc3ccc(-c4ccncc4)nn23)c1 — remaining binding (binding, competition with immobilised ligand; 5 µM): 7.7%
CN(c1nccc(-c2cnn3ncccc23)n1)C1CC1 — remaining binding (binding; 1 µM): 99%
Cc1nc(N2CC[C@@H](O)C2)ncc1-c1cc(C(F)(F)F)cc2[nH]ncc12 — remaining binding (binding, competition with immobilised ligand; 1 µM): 100%
CN(C)c1nccc(-c2cnn3ncccc23)n1 — remaining binding (binding; 1 µM): 84%
O=C(c1ccc(Nc2nccc(-c3cc4ccccc4s3)n2)cc1)N1CCC(N2CCCC2)CC1 — remaining binding (binding, competition with immobilised ligand; 1 µM): 46%
